# In ChEMBL document CHEMBL1157378, “Role for cell density in antifungal drug resistance in Candida albicans biofilms” (2007):
# How the values were obtained:
# Format in all cases: functional
# Candida albicans [1] = test: Antimicrobial activity against Candida albicans GDH2346 intact biofilms after 48 hrs by XTT assay; conditions: GDH2346, 48 h
# Summary of the method: (§1)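 Biofilm seeded at 1 x 10^6 cells/ml in RPMI in polystyrene microtiter wells and grown 48 h at 37°C in a moist chamber. Washed once and drug added to the same well (twofold dilutions, 1,024 to 0.0313 µg/ml) for 48 h at 37°C (caspofungin 24 h). Read-out: XTT/menadione reduction at 490 nm.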
# Candida albicans [2] = test: Antimicrobial activity against Candida albicans GDH2346 dissociated biofilms at cell density of 10^3 cells/ml after 48 hrs by XTT assay; conditions: GDH2346, 48 h
# Summary of the method: (§2)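 Polystyrene-well biofilms (48 h, 37°C) washed, then broken up in 100 µl RPMI by scraping and aspiration. Cells used undiluted (about 2 x 10^8 cells/ml equivalent) or adjusted by A600 against a hemacytometer-calibrated yeast standard curve. Drug exposure at 37°C for 48 h (caspofungin 24 h), then XTT/menadione read at 490 nm.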
# Candida albicans [3] = test: Antimicrobial activity against fluconazole-resistant Candida albicans FH5 dissociated biofilms at cell density of 10^3 cells/ml after 48 hrs by XTT assay; conditions: FH5, 48 h; summary of the method: as §2
# Candida albicans [4] = test: Antimicrobial activity against Candida albicans SC5314 dissociated biofilms at cell density of 10^8 cells/ml after 48 hrs by XTT assay; conditions: SC5314, 48 h; summary of the method: as §2
# Candida albicans [5] = test: Antimicrobial activity against Chk1 deficient Candida albicans CHK21 at planktonic cell density of 10^3 cells/ml after 48 hrs by XTT assay; conditions: CHK21, 48 h
# Summary of the method: (§3)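 YNB-grown yeast (50 mM glucose, room temperature, shaken, to ~2 x 10^8 cells/ml) washed into MOPS-buffered RPMI 1640 with L-glutamine and set to the stated density. Exposed to twofold serial drug dilutions (1,024 to 0.0313 µg/ml) at 37°C, 48 h (caspofungin 24 h), with drug-free controls. Read-out: XTT (0.5 g/liter) plus 1 µM menadione, formazan at 490 nm.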
# Candida albicans [6] = test: Antimicrobial activity against Cdr1, Cdr2 and Mdr1 deficient Candida albicans DSY1050 at planktonic cell density of 10^3 cells/ml after 48 hrs by XTT assay; conditions: DSY1050, 48 h; summary of the method: as §3
# Candida albicans [7] = test: Antimicrobial activity against Candida albicans SC5314 intact biofilms after 48 hrs by XTT assay; conditions: SC5314, 48 h; summary of the method: as §1
# Candida albicans [8] = test: Antimicrobial activity against Candida albicans SC5314 at planktonic cell density of 10^3 cells/ml after 48 hrs by XTT assay; conditions: SC5314, 48 h; summary of the method: as §3
# Candida albicans [9] = test: Antimicrobial activity against Chk1 deficient Candida albicans CHK21 dissociated biofilms at cell density of 10^8 cells/ml after 48 hrs by XTT assay; conditions: CHK21, 48 h; summary of the method: as §2
# Candida albicans [10] = test: Antimicrobial activity against Cdr1, Cdr2 and Mdr1 deficient Candida albicans DSY1050 dissociated biofilms at cell density of 10^8 cells/ml after 48 hrs by XTT assay; conditions: DSY1050, 48 h; summary of the method: as §2
# Candida albicans [11] = test: Antimicrobial activity against Chk1 deficient Candida albicans CHK21 at planktonic cell density of 10^8 cells/ml after 48 hrs by XTT assay; conditions: CHK21, 48 h; summary of the method: as §3
# Candida albicans [12] = test: Antimicrobial activity against Chk1 deficient Candida albicans CHK21 intact biofilms after 48 hrs by XTT assay; conditions: CHK21, 48 h; summary of the method: as §1
# Candida albicans [13] = test: Antimicrobial activity against Candida albicans assessed as cell viability at cell density of 2 x 10^4 cells/ml preincubated for 1 hr
# Candida albicans [14] = test: Antimicrobial activity against Cdr1, Cdr2 and Mdr1 deficient Candida albicans DSY1050 dissociated biofilms at cell density of 10^3 cells/ml after 48 hrs by XTT assay; conditions: DSY1050, 48 h; summary of the method: as §2
# Candida albicans [15] = test: Antimicrobial activity against Candida albicans FH1 at planktonic cell density of 10^8 cells/ml after 48 hrs by XTT assay; conditions: FH1, 48 h; summary of the method: as §3
# Candida albicans [16] = test: Antimicrobial activity against Candida albicans SC5314 biofilms upto 12 hrs by XTT assay; conditions: SC5314, 12 h
# Summary of the method: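 SC5314 biofilm development followed over 72 h in polystyrene wells. At intervals the developing biofilm was exposed to fluconazole or amphotericin B, and metabolic activity was read by XTT/menadione reduction at 490 nm.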
# Candida albicans [17] = test: Antimicrobial activity against Chk1 deficient Candida albicans CHK21 dissociated biofilms at cell density of 10^3 cells/ml after 48 hrs by XTT assay; conditions: CHK21, 48 h; summary of the method: as §2
# Candida albicans [18] = test: Antimicrobial activity against Cdr1, Cdr2 and Mdr1 deficient Candida albicans DSY1050 intact biofilms after 48 hrs by XTT assay; conditions: DSY1050, 48 h; summary of the method: as §1
# Candida albicans [19] = test: Antimicrobial activity against Candida albicans GDH2346 dissociated biofilms at cell density of 10^8 cells/ml after 48 hrs by XTT assay; conditions: GDH2346, 48 h; summary of the method: as §2
# Candida albicans [20] = test: Antimicrobial activity against Candida albicans SC5314 dissociated biofilms at cell density of 10^3 cells/ml after 48 hrs by XTT assay; conditions: SC5314, 48 h; summary of the method: as §2
# Candida albicans [21] = test: Antimicrobial activity against Candida albicans SC5314 at planktonic cell density of 10^8 cells/ml after 48 hrs by XTT assay; conditions: SC5314, 48 h; summary of the method: as §3
# Candida albicans [22] = test: Antimicrobial activity against Candida albicans FH1 dissociated biofilms at cell density of 10^3 cells/ml after 48 hrs by XTT assay; conditions: FH1, 48 h; summary of the method: as §2
# Candida albicans [23] = test: Antimicrobial activity against fluconazole-resistant Candida albicans FH5 dissociated biofilms at cell density of 10^8 cells/ml after 48 hrs by XTT assay; conditions: FH5, 48 h; summary of the method: as §2
# Candida albicans [24] = test: Antimicrobial activity against Candida albicans GDH2346 at planktonic cell density of 10^8 cells/ml after 48 hrs by XTT assay; conditions: GDH2346, 48 h; summary of the method: as §3
# Candida albicans [25] = test: Antimicrobial activity against fluconazole-resistant Candida albicans FH5 intact biofilms after 48 hrs by XTT assay; conditions: FH5, 48 h; summary of the method: as §1
# Candida albicans [26] = test: Antimicrobial activity against Candida albicans FH1 at planktonic cell density of 10^3 cells/ml after 48 hrs by XTT assay; conditions: FH1, 48 h; summary of the method: as §3
# Candida albicans [27] = test: Antimicrobial activity against fluconazole-resistant Candida albicans FH5 at planktonic cell density of 10^3 cells/ml after 48 hrs by XTT assay; conditions: FH5, 48 h; summary of the method: as §3
# Candida albicans [28] = test: Antimicrobial activity against Candida albicans FH1 dissociated biofilms at cell density of 10^8 cells/ml after 48 hrs by XTT assay; conditions: FH1, 48 h; summary of the method: as §2
# Candida albicans [29] = test: Antimicrobial activity against Candida albicans FH1 intact biofilms after 48 hrs by XTT assay; conditions: FH1, 48 h; summary of the method: as §1
# Candida albicans [30] = test: Antimicrobial activity against Cdr1, Cdr2 and Mdr1 deficient Candida albicans DSY1050 at planktonic cell density of 10^8 cells/ml after 48 hrs by XTT assay; conditions: DSY1050, 48 h; summary of the method: as §3
# Candida albicans [31] = test: Antimicrobial activity against fluconazole-resistant Candida albicans FH5 at planktonic cell density of 10^8 cells/ml after 48 hrs by XTT assay; conditions: FH5, 48 h; summary of the method: as §3
# Candida albicans [32] = test: Antimicrobial activity against Candida albicans SC5314 biofilms after 24 hrs by XTT assay; conditions: SC5314, 24 h
# Summary of the method: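 Intact biofilms formed from 1 x 10^6 cells/ml in RPMI in polystyrene microtiter wells, 48 h at 37°C in a moist chamber, then washed once and covered with 100 µl RPMI. A twofold drug series was added in the same well for 24 h at 37°C. Metabolic activity was read by XTT (0.5 g/liter, 1 µM menadione, up to 2 h) at 490 nm.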
# Candida albicans [33] = test: Antimicrobial activity against Candida albicans GDH2346 at planktonic cell density of 10^3 cells/ml after 48 hrs by XTT assay; conditions: GDH2346, 48 h; summary of the method: as §3
smiles,measurement,setting,value
C[C@@H]1[C@H](O)[C@@H](C)/C=C/C=C/C=C/C=C/C=C/C=C/C=C/[C@H](O[C@@H]2O[C@H](C)[C@@H](O)[C@H](N)[C@@H]2O)C[C@@H]2O[C@](O)(C[C@@H](O)C[C@@H](O)[C@H](O)CC[C@@H](O)C[C@@H](O)CC(=O)O[C@H]1C)C[C@H](O)[C@H]2C(=O)O [AMPHOTERICIN B],MIC80,Candida albicans [1],32 µg/mL
same,MIC80,Candida albicans [2],0.5 µg/mL
same,MIC80,Candida albicans [3],0.25 µg/mL
same,MIC80,Candida albicans [4],> 32 µg/mL
same,MIC80,Candida albicans [5],0.125 µg/mL
same,MIC80,Candida albicans [6],0.25 µg/mL
same,MIC80,Candida albicans [7],> 32 µg/mL
same,MIC80,Candida albicans [8],0.125 µg/mL
same,MIC80,Candida albicans [9],> 32 µg/mL
same,MIC80,Candida albicans [10],> 32 µg/mL
same,MIC80,Candida albicans [11],> 32 µg/mL
same,MIC80,Candida albicans [12],> 32 µg/mL
same,Activity,Candida albicans [13],80%
same,MIC80,Candida albicans [14],0.25 µg/mL
same,MIC80,Candida albicans [15],> 32 µg/mL
same,MIC80,Candida albicans [16],0.125 µg/mL
same,MIC80,Candida albicans [17],0.25 µg/mL
same,MIC80,Candida albicans [18],> 32 µg/mL
same,MIC80,Candida albicans [19],> 32 µg/mL
same,MIC80,Candida albicans [20],0.5 µg/mL
same,MIC80,Candida albicans [21],> 32 µg/mL
same,MIC80,Candida albicans [22],0.125 µg/mL
same,MIC80,Candida albicans [23],> 32 µg/mL
same,MIC80,Candida albicans [24],> 32 µg/mL
same,MIC80,Candida albicans [25],> 32 µg/mL
same,MIC80,Candida albicans [26],0.125 µg/mL
same,MIC80,Candida albicans [27],0.25 µg/mL
same,MIC80,Candida albicans [28],> 32 µg/mL
same,MIC80,Candida albicans [29],> 32 µg/mL
same,MIC80,Candida albicans [30],> 32 µg/mL
same,MIC80,Candida albicans [31],> 32 µg/mL
same,MIC80,Candida albicans [32],> 8 µg/mL
same,MIC80,Candida albicans [33],0.125 µg/mL
